# Sampled rows, rich in hits. Any-hit rate of the full collection: about 2.3%.
# ARFGAP1 inh: rat ARFGAP1 inhibition. Q62848. inhibition, % at 16.5 µM. AID 651572. 360,000 tested, 0.26% active. Arfgap1-stimulated ARF1 GTP hydrolysis, GDP FP detection;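 active = inhibition above a per-plate limit, mean inhibition of low control wells plus 3 SD, cut at about 25% in these data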;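 also: 0% = DMSO wells with enzyme and 100% = wells lacking Arfgap1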
# Target sequence (Q62848 1-136 limits assumed): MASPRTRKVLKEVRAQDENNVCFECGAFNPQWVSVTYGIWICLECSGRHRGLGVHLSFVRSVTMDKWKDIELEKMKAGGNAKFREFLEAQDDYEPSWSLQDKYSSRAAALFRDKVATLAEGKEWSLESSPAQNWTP
#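 material = rat Arfgap1 catalytic domain, aa 1-136 | also added = human ARF1(Δ1-17)-GTP substrate | compound dosing = one concentration, 16.5 µM, DMSO 1.26% | times = GTP hydrolysis reaction 2 h at 25 °C | measured by = FP, GDP Alexa 633 tracer displaced from anti-GDP antibody, 620/688 nm | evaluation = percent inhibition of Arfgap1-stimulated GTP hydrolysis | replication = single well per compound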
# SKKanGAS inh: blocks kanamycin growth of S. pyogenes SKKanGAS strain | inhibition, % at 7.5 µM | BacTiter-Glo, 6 h | AID 1662 | 300,000 tested, 1.3% active;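 active = mean replicate score, as percent of positive control median, at least 50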;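 also: strain carries kanamycin resistance gene driven by streptokinase promoter and grows in 40 µg/ml kanamycin; loss of luminescence reflects streptokinase promoter inhibition or plain growth inhibition; 0% = median of DMSO wells and 100% = positive control at its reference dose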
# HGIII-sPLA2 inh: Blocks human group III sPLA2 activity; inhibition, % at 12.2 µM; AID 743126; 370,000 tested, 0.56% active; QFRET BODIPY PC-A2 liposome hydrolysis, fluorescence; Q9NZ20;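 active = inhibition above mean plus 3 SD of compounds lying within the high and low control bounds, cut at about 19% in these data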;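 also: 0% = median of test compound wells and 100% = no enzyme DMSO wells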
# ASAP1 inh: ASAP1 ArfGAP inhibition; ASAP1-stimulated ARF1 GTP hydrolysis, GDP FP detection; AID 624377; inhibition, % at 16.5 µM; 360,000 tested, 0.19% active; Q9ULH1; in the data active = inhibition above about 25%;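 also: 0% = vehicle with enzyme and substrate and 100% = no enzyme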
# Calb FLC: affects C. albicans growth with fluconazole. C. albicans CaCi-2 + fluconazole, Alamar Blue growth, 48 h. growth inhibition, % (test concentration not listed). 300,000 tested, 0.57% active. AID 1979;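 active = growth inhibition above about 58% in most replicates, limit read from the data, passing the limit was not always enough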;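 also: all wells also contain fluconazole at 8 µg/ml as a sub-toxic cotreatment; 0% = median of DMSO wells and 100% = median of geldanamycin control wells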
# Numbers without * were called inactive; · = no result shown.
SMILES,ARFGAP1 inh,SKKanGAS inh,HGIII-sPLA2 inh,ASAP1 inh,Calb FLC
CC(=O)O[C@@H]1C=C[C@@H](C#Cc2ccc(C(C)(C)C)cc2)O[C@@H]1COC(=O)NC(C)C,-6,·,-1,1,·
Cc1occc1-c1nnc(SCC(=O)N[C@@H]2CCc3ccccc32)n1-c1ccccc1,·,·,-8,·,·
Cc1ccc(Cn2c(O)c(N=NC(=S)Nc3ccccc3F)c3ccccc32)cc1,6,61*,-1,-1,-6
O=C1NC[C@H](c2ccccc2)OC(=O)[C@H](Cc2ccc(F)cc2)C/C=C\C[C@H]1CC(=O)N(CCO)Cc1ccccc1,2,·,-6,5,·
Cc1ccc(NC(=O)CCS(=O)(=O)c2ccccc2)cc1C,·,·,4,·,·
O=C(Nc1ccc(C(O)(C(F)(F)F)C(F)(F)F)cc1)c1ccc(Cl)cc1,·,·,-13,·,·
CCCCN1C(=O)N2Cc3cc(OC)ccc3C2CS1(=O)=O (centres undefined),·,·,-2,·,·
COc1cc(CCN=Cc2cccc(OC)c2O)c([N+](=O)[O-])cc1OC,7,·,3,18,·
COc1cc(/C=C/c2ccc3c(Br)cc(Br)c(O)c3n2)ccc1O,10,97*,5,13,-1
O=C(N/N=C/c1c[nH]c2ccccc12)C1CC1(c1ccccc1)c1ccccc1 (centres undefined),-3,60*,-4,2,-4
Cc1cccc(OCC(=O)Nc2ccc(C(=O)Nc3ccccc3C(=O)O)cc2)c1C,11,58*,-2,14,4
CCCc1cc(NCc2ccccn2)n2nc(C)c(-c3ccccc3)c2n1,-11,94*,10,3,1
CCc1ccc2c(c1)C1(NN=C(c3ccc(C)cc3)S1)C(=O)N2 (centres undefined),3,80*,-2,19,-10
C[C@H]1COc2c3ccccc3nn21,·,·,6,·,·
COc1cccc(NC(=S)NN=C2CCCCCC2)c1,11,52*,13,3,9
Cc1cc(OCC(=O)NNC(=S)NC(=O)c2cccs2)ccc1Cl,6,·,-2,-2,104*
O=[N+]([O-])c1cc(Br)c(O)c(/C=N/Nc2nnnn2-c2cccc3ccccc23)c1,-3,66*,-1,-3,69
C[C@H](O)[C@@H]1CN2CCc3c([nH]c4ccccc34)[C@@H]2C[C@@H]1N(C)CC1CCCCC1,2,·,-19,10,·
COCCNC(=O)c1ccc(CSc2nc3ccccc3s2)cc1,0,-4,-14,-20,3
Nc1[nH]c(C(=O)c2ccccc2)c(-c2ccc(Br)cc2)c1C(=O)NCCCN1CCOCC1,·,·,4,·,·
C=CCN(CC#CC(=C)C)Cc1ccccc1,·,·,9,·,·
CC(C)(C)C1CCC(OC(=O)C[N+]2(C)CCCCC2)CC1 (centres undefined),3,-11,8,-5,79*
O=C(CSc1nnc(-c2ccc(Br)cc2)o1)Nc1cccc2ccccc12,-7,0,-5,-6,85*
Cc1onc(-c2ccccc2)c1C(=O)NC(=S)NNC(=O)c1ccco1,5,78*,13,1,-6
CCOc1cc(CNc2ccc(N3CCOCC3)cc2)cc(Br)c1OCC,-8,-1,-5,4,-9
SMILES,ARFGAP1 inh,SKKanGAS inh,HGIII-sPLA2 inh,ASAP1 inh,Calb FLC
CCCc1nc2oc3c(Cl)ncnc3c2c2c1CCCC2,-5,53*,7,8,3
COC(=O)[C@H]1C[C@@]2(N3CCCC3)c3ccccc3N[C@H]2N1S(=O)(=O)c1ccc([N+](=O)[O-])cc1,·,·,4,·,·
Cc1cc(NC(c2ccc(Cl)cc2)c2ccc3cccnc3c2O)no1 (centres undefined),12,101*,35*,-12,101*
O=C(NCC(c1ccccc1)c1ccccc1)[C@H](Cc1ccccc1)NC1(C(=O)NC2CCCCC2)CCCCCC1,·,·,12,·,·
CC(=O)C1=C(C)Nc2ncnn2C1c1ccc(O)cc1 (centres undefined),12,8,0,-15,·
O=S1(=O)c2c(cccc2N2CCC[C@@H]2CO)OCCCN1C1CC1,·,·,-3,·,·
CCOC(=O)c1csc(N/N=C2\CCc3ccccc32)n1,1,3,-2,9,5
CC(NC(N)=O)C(=O)Nc1ccc(Cl)c(S(=O)(=O)Nc2ccc(Cl)cc2)c1 (centres undefined),-2,2,-4,-4,7
COc1ccc(-c2nnc(NC(=O)c3cc(Cl)ccc3Cl)o2)cc1,-6,86*,-3,-9,83*

# High-throughput results (PubChem)
